Changes are numbered by the printed parent chain. Entries after “also recorded” stand apart in the source; their conditions may differ. Where two headings read alike, the source gives them in different places.

One may read the solubility as the concentration that dissolves in the medium under given conditions. Low values mean a poorly soluble substance, high ones a readily soluble substance. Broadly, the EC50 is the concentration at which the effect is half-maximal. The low end stands for a more potent agent, the high end for a less potent agent. The term Cmax denotes the peak of the concentration-time curve.

Series [1] concerns PSA and TMPRSS2 mRNA expression in LNCaP cells. The series can be described thus: Quantitative RT-PCR of AR-regulated genes, LNCaP. It counts as cell-based, human. The method in brief: (§1)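 Cells held 24 h in phenol red-free medium with charcoal-stripped serum, then treated 5 h with test compound (0.1–10 µM) or 0.1nM R1881. After RNA extraction and cDNA synthesis, SYBR Green qPCR for PSA and TMPRSS2 used 50ng cDNA per reaction, each sample run in duplicate. Normalised to actin and GAPDH, relative to a reference sample (2^-ΔΔCt). 3 independent experiments, mean ± SEM.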

For the next series, the system named is VCaP cells. Nature of the series: Cell viability. It counts as cell-based, human. As to conditions: for growth inhibition of VCaP cells stimulated by spironolactone: 0.1, 1 or 5μM abiraterone, 10μM bicalutamide or 10μM MDV3100, 7 days; for proliferation of VCaP (WT-AR): 1 and 10μM, CSS, 7 days.
A further series relates to LNCaP cells. Nature of the series: Cell viability. Particulars: for growth inhibition of LNCaP cells stimulated by eplerenone / growth inhibition of LNCaP cells stimulated by spironolactone: 0.1, 1 or 5μM abiraterone, 10μM bicalutamide or 10μM MDV3100, 7 days; for proliferation of hormone-stripped LNCaP (T877A-AR): 1 and 10μM, CSS, 7 days. It counts as cell-based, human.

Another series deals with PC-3. Nature of the series: Cell proliferation, PC-3. It counts as cell-based, human. Particulars: AR-negative prostate cancer cell line.
The next series can be described thus: Solubility in cell media. Type of series: physicochemical. Particulars: plasma or biological fluid, kinetic from dmso stock.
Series [2] addresses T1, T877A-AR (Homo sapiens, UniProt P10275, T878A).
T1 sequence (P10275 1-920 T878A): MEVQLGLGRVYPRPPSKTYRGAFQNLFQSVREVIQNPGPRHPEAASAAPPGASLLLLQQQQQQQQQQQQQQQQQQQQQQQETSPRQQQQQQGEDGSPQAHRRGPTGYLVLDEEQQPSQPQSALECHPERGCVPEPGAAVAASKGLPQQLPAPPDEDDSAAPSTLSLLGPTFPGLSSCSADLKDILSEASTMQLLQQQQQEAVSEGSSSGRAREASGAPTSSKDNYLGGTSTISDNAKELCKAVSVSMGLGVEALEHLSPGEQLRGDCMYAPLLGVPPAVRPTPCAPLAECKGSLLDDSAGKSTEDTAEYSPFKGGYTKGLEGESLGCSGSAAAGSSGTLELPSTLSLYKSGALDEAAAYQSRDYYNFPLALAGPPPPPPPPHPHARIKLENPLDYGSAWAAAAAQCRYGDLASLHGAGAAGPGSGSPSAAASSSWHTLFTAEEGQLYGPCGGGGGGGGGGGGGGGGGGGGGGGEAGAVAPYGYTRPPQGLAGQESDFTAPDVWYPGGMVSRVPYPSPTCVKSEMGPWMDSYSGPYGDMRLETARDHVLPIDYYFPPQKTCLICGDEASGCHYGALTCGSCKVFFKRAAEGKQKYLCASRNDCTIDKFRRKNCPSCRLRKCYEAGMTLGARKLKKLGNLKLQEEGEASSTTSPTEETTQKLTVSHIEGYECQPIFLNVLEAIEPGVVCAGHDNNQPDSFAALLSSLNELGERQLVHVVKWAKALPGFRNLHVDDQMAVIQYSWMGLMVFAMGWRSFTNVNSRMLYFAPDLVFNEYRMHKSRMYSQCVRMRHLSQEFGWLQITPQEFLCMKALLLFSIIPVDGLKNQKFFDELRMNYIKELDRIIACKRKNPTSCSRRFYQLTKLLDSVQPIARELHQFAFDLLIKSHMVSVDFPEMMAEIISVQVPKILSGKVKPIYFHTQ
Type of series: cell-based.

A further series has as its target T2, LNCaP (T877A-AR) (Homo sapiens, UniProt P10275, T878A).
T2 sequence (P10275 1-920 T878A): T1 sequence (P10275 1-920 T878A)
The series can be described thus: cell-based. Type of series: binding.

The next series concerns the target T3, WT-AR (Homo sapiens, UniProt P10275).
T3 sequence (P10275 1-920): T1 sequence (P10275 1-920 T878A) with A878T
Nature of the series: cell-based. Type of series: binding.

In series [3] the test system is WT or mutant AR (T877A, D879G, W741C, M749L, R629Q). Nature of the series: ARE3-luciferase reporter assay in PC-3 cells, WT and mutant AR panel. It counts as cell-based, human. Background: A reporter such as luciferase makes a cellular process visible.
Another series concerns AR. Particulars: cited from earlier work.
The next series deals with DU145. The series can be described thus: Cell proliferation, DU145. Type of series: cell-based, human. Particulars: AR-negative prostate cancer cell line.
Series [4] has as its system WT or mutant human AR (T877A, G142V, P533S, T575A, H874Y, R629Q). The series can be described thus: GRE2-TATA-Luc reporter assay in COS-7 cells co-transfected with AR. Type of series: cell-based.
Series [5] addresses T1, T877A-AR. The series can be described thus: cell-based. It counts as binding.
For series [6] the following is noted: patients ref 2; cited from earlier work.
Series [7] has as its system castration-resistant prostate cancer (CRPC). As to conditions: 1000mg abiraterone daily ref 1, 2; cited from earlier work.
A further series deals with W741C-AR. Nature of the series: PSA-ARE3-luc luciferase reporter assay in transfected PC-3 cells, W741C-AR. Type of series: cell-based, human.
The test system of series [8] is wild-type (WT)-AR. Nature of the series: PSA-ARE3-luc luciferase reporter assay in transfected PC-3 cells, WT-AR. As to conditions: compared to R1881. It counts as cell-based, human.
The test system of series [9] is wild-type (WT)-AR. Particulars: cited from earlier work.
The subject of series [10] is PSA and TMPRSS2 mRNA expression in VCaP cells. The series can be described thus: Quantitative RT-PCR of AR-regulated genes, VCaP. It counts as cell-based, human. As to conditions: 0.1 - 10μM eplerenone, 5 hours. The method in brief:
as §1

For series [11] the following is noted: 100mg eplerenone ref 6, cited from earlier work.
A further series relates to D879G-AR. The series can be described thus: PSA-ARE3-luc luciferase reporter assay in transfected PC-3 cells, D879G-AR. Type of series: cell-based, human. Particulars: compared to R1881. The gist of the method:
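Human AR expression plasmid carrying the mutation (confirmed by sequencing) co-transfected with PSA-ARE3-luc reporter into PC-3 cells. Cells grown 30 h in phenol red-free RPMI 1640 with 10% charcoal-stripped serum, then exposed 16 h to test compound (DMSO ≤0.2%) with R1881 as reference agonist. Luminescence read after ONE Glo. Fold change vs DMSO control; EC50 by nonlinear regression; 3 independent experiments, 16 replicates.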

As for `CNC(=O)c1ccc(N2C(=S)N(c3ccc(C#N)c(C(F)(F)F)c3)C(=O)C2(C)C)cc1F` [MDV3100], in series [1] (LNCaP, 10μM eplerenone, 10μM MDV3100, 5 hours), the “inhibition of induction of TMPRSS2 expression by eplerenone” value is given as “more significantly than bicalutamide or abiraterone”. The “growth inhibition of VCaP cells stimulated by spironolactone” value in the series on VCaP cells is on record as “more profound inhibition”. In addition, in the series on LNCaP cells, the “growth inhibition of LNCaP cells stimulated by eplerenone” value is “more profound inhibition” and the “growth inhibition of LNCaP cells stimulated by spironolactone” value is reported as “more profound inhibition”.

Consider `C[C@]12CC[C@H](O)CC1=CC[C@@H]1[C@@H]2CC[C@]2(C)C(c3cccnc3)=CC[C@@H]12` [abiraterone], for which, in the series with PC-3, the “inhibitory effect on proliferation of PC-3” value is “No inhibitory effect was observed”. In the series “Solubility in cell media”, the solubility is > 25 µM. For the same compound, the “inhibition of activation of T877A-AR by 1μM eplerenone” value against T877A-AR [2] is on record as “significantly inhibited”. Further, on LNCaP (T877A-AR), it took 2600 nM to reach a half-maximal effect (EC50). Also, the “regulation of PSA and TMPRSS2 in LNCaP cells treated with abiraterone” value in series [1] (5μM abiraterone, 0.1nM R1881, 5 hours) was “down-regulation”. The compound further yielded a 50% effective concentration (EC50) at WT-AR of 13.4 µM. Moreover, the “inhibition of stimulated WT and mutant AR activity” value in series [3] (0.1nM R1881, 16 hours) is reported as “dose-proportional inhibition”. In series [3] (1μM abiraterone), the AR inhibition result is reported as “up to 32%”. For the same compound, the “increase in reporter-luciferase activity (agonistic activity) with WT-AR or any mutation tested” value in series [3] (doses up to 25μM) was “did not observe an increase in reporter-luciferase activity; also recorded: no agonistic activity was observed”. Further, in the series on AR, the “binding to the AR” value is given as “failed to identify binding” and the “effect on AR levels” value was “dose-dependent decrease in AR levels”. Further, the “inhibitory effect on proliferation of DU145” value with DU145 is recorded as “No inhibitory effect was observed”. The “inhibition of R629Q-AR” value in series [4] (COS-7, 10nM DHT, compared with PC-3 ARE3-luciferase assay) is recorded as “Higher concentrations of abiraterone were required”. Besides, in [4] (COS-7, activated by 10nM DHT for 24 hours, 0.1 - 5μM), the “inhibition of WT-AR, T877A-AR, G142V-AR, P533S-AR, T575A-AR and H874Y-AR” value was “dose-proportional inhibition”. On T877A-AR [5], this compound displayed an EC50 of 7.9 µM. Also, the doses safely tolerated result in series [6] was “at least 2000 mg daily”. Also, the “growth inhibition of VCaP cells stimulated by spironolactone” value with VCaP cells is given as “dose-proportional growth inhibition”. Besides, the “doses with significant inhibition of proliferation of VCaP” value in the series with VCaP cells (CSS with 0.1nM R1881, 7 days) is ≥ 5 µM. In the series on LNCaP cells, the “growth inhibition of LNCaP cells stimulated by eplerenone” value is “dose-proportional growth inhibition” and the “growth inhibition of LNCaP cells stimulated by spironolactone” value is on record as “dose-proportional growth inhibition”. Moreover, the “doses with significant inhibition of proliferation of LNCaP” value in the series with LNCaP cells (CSS with 0.1nM R1881, 7 days) is ≥ 5 µM. Besides, the “objective tumor responses, CRPC patients” value in series [7] was “up to 60%”.

Consider `CC(O)(CS(=O)(=O)c1ccc(F)cc1)C(=O)Nc1ccc(C#N)c(C(F)(F)F)c1` (stereo not shown) [bicalutamide], for which the “activation of W741C-AR” value in the series with W741C-AR was “activated”.

As to `C[C@@H]1C[C@H]2[C@@H]3CCC4=CC(=O)C=C[C@]4(C)[C@@]3(F)[C@@H](O)C[C@]2(C)[C@@]1(O)C(=O)CO` [dexamethasone], the “activation of WT-AR” value in the series with wild-type (WT)-AR [8] is on record as “do not activate”.

As for `COC(=O)[C@@H]1CC2=CC(=O)CC[C@]2(C)[C@@]23O[C@@H]2C[C@@]2(C)[C@@H](CC[C@@]24CCC(=O)O4)[C@H]13` [eplerenone], in the series with wild-type (WT)-AR [9], the “binding and activation of wild-type (WT)-AR” value is “did not bind and activate”. In [1] (0.1 - 10μM eplerenone, 5 hours), the “expression of PSA and TMPRSS2 in LNCaP” value was “significantly increased expression”. In the series on wild-type (WT)-AR [8], the “activation of WT-AR” value is on record as “does not activate”. Moreover, in the series with W741C-AR, the “activation of W741C-AR” value is on record as “does not activate”. Besides, the “expression of PSA and TMPRSS2 in VCaP” value in series [10] is on record as “not in VCaP”. Also, the “proliferation of VCaP (WT-AR)” value in the series with VCaP cells was “only spironolactone increased the proliferation”. In addition, the “proliferation of hormone-stripped LNCaP (T877A-AR)” value with LNCaP cells is given as “increased proliferation”. The figures for the Cmax in [11] and in [11] (read-out: Cmax (equivalent)) were 1.72 ± 0.28 µg/mL and 4.2 µM, respectively. In the series on D879G-AR, the “activation of D879G-AR” value was “does not activate”.

With `C[C@]12C=CC(=O)C=C1CC[C@@H]1[C@@H]2C(=O)C[C@@]2(C)[C@H]1CC[C@]2(O)C(=O)CO` [prednisone], in the series with wild-type (WT)-AR [8], the “activation of WT-AR” value is “do not activate”.

`CC(=O)S[C@@H]1CC2=CC(=O)CC[C@]2(C)[C@H]2CC[C@@]3(C)[C@@H](CC[C@@]34CCC(=O)O4)[C@H]12` [spironolactone]: the “activation of WT-AR” value in the series with wild-type (WT)-AR [8] is “activates”. In the series with VCaP cells, the “proliferation of VCaP (WT-AR)” value was “increased the proliferation”. Moreover, the “proliferation of hormone-stripped LNCaP (T877A-AR)” value in the series with LNCaP cells is listed as “increased proliferation”. In addition, the “activation of D879G-AR” value in the series on D879G-AR is listed as “activates”.
